The record followed here is publication PMC4334291 (Journal of Chemical Information and Modeling, 2014).

Data set [1] relates to E. coli JM109. The data set can be described thus: Bacterial growth assay, E. coli JM109. The data set is classed as cell-based. The following applies: data not shown. The gist of the method: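 JM109 culture handled as follows: overnight growth at 37 °C, 300 rpm, in 0.5% yeast extract/1% tryptone/0.5% NaCl medium (pH 7.0), then 10× dilution. Incubated at 37 °C, 300 rpm, in medium with test compound, 0.3% DMSO as negative control or ampicillin as positive control. Culture absorbance at 595 nm read after 4, 6 and 8 h.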

In data set [2] the test system is E. coli BL21. Description: Bacterial growth assay, E. coli BL21. Format: cell-based. As to conditions: 100 μM, 4 and 8 h. Summed up:
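E. coli BL21 grown overnight at 37 °C and 300 rpm in 0.5% yeast extract, 1% tryptone, 0.5% NaCl (pH 7.0), then diluted 10×. Grown at 37 °C and 300 rpm with test compound at 100 μM, 0.3% DMSO (negative control) or ampicillin 100 μM (positive control). A595 read at 4, 6 and 8 h. Four independent experiments, mean ± SEM, Dunnett's test.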

The subject of data set [3] is SH-SY5Y cells. The data set can be described thus: Mammalian cells growth/toxicity assay. The data set is classed as cell-based, human. As to conditions: data not shown; 2 days.
Data set [4] relates to MDCK cells. The data set can be described thus: Mammalian cells growth/toxicity assay. Format: cell-based, Canine. The following applies: 30 μM, 1 day. The gist of the method: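 MDCK cells kept in DMEM with 10% FBS, penicillin/streptomycin and 2 mM L-glutamine. Seeded at 5.0 × 10^3 cells/well for 6 h (37 °C, 5% CO2), then starved overnight in 0.25% FBS DMEM. Exposed for 1 day to test compound at 30 μM or ampicillin 30 μM (negative control). CCK-8 added; A450 of WST-8 formazan read after 3 h. Four independent experiments, mean ± SEM, Dunnett's test.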

Data set [5] concerns S. epidermidis ATCC 12228. The data set can be described thus: Bacterial growth assay, S. epidermidis. As to conditions: 100 μM, after 6 h. The data set is classed as cell-based, Staphylococcus epidermidis. The gist of the method:
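Overnight culture at 37 °C and 300 rpm in 1% peptone, 1% beef extract, 0.5% NaCl (pH 7.1), diluted 15×. Grown at 37 °C and 300 rpm with test compound at 100 μM, 0.3% DMSO (negative control) or ampicillin 100 μg/mL (positive control). A595 read at 6 h. Four independent experiments, mean ± SEM, Bonferroni all-pair comparison.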

For data set [6], the target named is wild-type saDHFR (Staphylococcus aureus, UniProt P0A017). The data set can be described thus: S. aureus DHFR enzymatic assay. Format: biochemical.
Data set [7] can be described thus: Solubility in DMSO. Format: physicochemical. The following applies: at 100 μM in DMSO.

Chain of wild-type saDHFR (P0A017 whole entry): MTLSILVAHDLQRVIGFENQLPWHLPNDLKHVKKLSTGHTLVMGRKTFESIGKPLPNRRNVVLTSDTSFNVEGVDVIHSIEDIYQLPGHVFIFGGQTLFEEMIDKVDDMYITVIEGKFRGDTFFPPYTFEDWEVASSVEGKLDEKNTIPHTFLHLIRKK

On to `O=C(O)CN1C(=O)C(=C2C(=O)N(Cc3ccc(Cl)cc3)c3ccccc32)SC1=S` [KB1, {5-[1-(4-chlorobenzyl)-2-oxo-1,2-dihydro-3H-indol-3-ylidene]-4-oxo-2-thioxo-1,3-thiazolidin-3-yl}acetic acid], for which the “Inhibitory effect on the growth of E. coli JM109” value in data set [1] is listed as “did not show inhibitory effects”. In addition, in data set [2], the “Inhibitory effect on the growth of E. coli BL21” value was “did not show inhibitory effects”. Besides, the “Cell death induced in SH-SY5Y cells” value in data set [3] is given as 43.3%. Moreover, the “Toxic effects on MDCK cells” value in data set [4] is reported as “did not show any toxic effects”. For the same compound, the “Inhibitory effect on the growth of S. epidermidis” value in data set [5] was “strong inhibitory effects”.
The term IC50 denotes the concentration at which inhibition is half-maximal. A high value points to weaker potency in that assay. In the case of `O=C(O)CCCN1C(=O)C(=C2C(=O)N(Cc3ccc(Cl)cc3)c3ccccc32)SC1=S` [KBS1, 4-{5-[1-(4-chlorobenzyl)-2-oxo-1,2-dihydro-3H-indol-3-ylidene]-4-oxo-2-thioxo-1,3-thiazolidin-3-yl}butanoic acid], in data set [1], the “Inhibitory effect on the growth of E. coli JM109” value was “no inhibitory effects”. Besides, the “Inhibitory effect on the growth of E. coli BL21” value in data set [2] is listed as “no inhibitory effects”. In data set [3], the “Cell death induced in SH-SY5Y cells” value is reported as 35.4–52.1%. In addition, the “Toxic effects on MDCK cells” value in data set [4] is listed as “weak toxic effect”. For the same compound, the “Inhibitory effect on the growth of S. epidermidis” value in data set [5] is on record as “significant inhibitory effects”. Also, half-maximal inhibition in data set [6] (IC50) required 0.46 ± 0.17 µM.
`Cc1ccc(CN2C(=O)C(=C3SC(=S)N(CC(=O)O)C3=O)c3ccccc32)cc1` [KBS2, {5-[1-(4-methylbenzyl)-2-oxo-1,2-dihydro-3H-indol-3-ylidene]-4-oxo-2-thioxo-1,3-thiazolidin-3-yl}acetic acid]: the “Solubility in DMSO” value in data set [7] is listed as “not soluble”.
For `O=C(O)CN1C(=O)C(=C2C(=O)N(Cc3ccccc3Cl)c3ccccc32)SC1=S` [KBS3, {5-[1-(2-chlorobenzyl)-2-oxo-1,2-dihydro-3H-indol-3-ylidene]-4-oxo-2-thioxo-1,3-thiazolidin-3-yl}acetic acid], the “Inhibitory effect on the growth of E. coli JM109” value in data set [1] was “no inhibitory effects”. Further, the “Inhibitory effect on the growth of E. coli BL21” value in data set [2] is “no inhibitory effects”. For the same compound, the “Cell death induced in SH-SY5Y cells” value in data set [3] was 35.4–52.1%. In data set [4], the “Toxic effects on MDCK cells” value is given as “did not exhibit toxic effects”. Besides, the “Inhibitory effect on the growth of S. epidermidis” value in data set [5] is recorded as “significant inhibitory effects”.
In the case of `O=C(O)CCN1C(=O)C(=C2C(=O)N(Cc3ccc(F)cc3)c3ccccc32)SC1=S` [KBS4, 3-{5-[1-(4-fluorobenzyl)-2-oxo-1,2-dihydro-3H-indol-3-ylidene]-4-oxo-2-thioxo-1,3-thiazolidin-3-yl}propanoic acid], the “Inhibitory effect on the growth of E. coli JM109” value in data set [1] is “no inhibitory effects”. In data set [2], the “Inhibitory effect on the growth of E. coli BL21” value is listed as “no inhibitory effects”. The “Cell death induced in SH-SY5Y cells” value in data set [3] is 35.4–52.1%. In addition, the “Toxic effects on MDCK cells” value in data set [4] was “did not exhibit toxic effects”. Further, the “Inhibitory effect on the growth of S. epidermidis” value in data set [5] is “significant inhibitory effects”.
Consider `CCOCCCN1C(=O)C(=C2C(=O)N(Cc3ccc(Cl)cc3)c3ccccc32)SC1=S` [KBS5, 1-(4-chlorobenzyl)-3-[3-(3-ethoxypropyl)-4-oxo-2-thioxo-1,3-thiazolidin-5-ylidene]-1,3-dihydro-2H-indol-2-one], for which, in data set [5], the “Inhibitory effect on the growth of S. epidermidis” value is “inactive”.
